Values belong to the compound of their own block, whether it stands above or below them. Activity calls are given as the source filed them. No cut-off for these calls is given here.
Columns and labels:
[1] = molecular target: Ubiquitin carboxyl-terminal hydrolase isozyme L1 (Homo sapiens) (UniProt P09936); test: Inhibition of UCHL1 in human HEK293T cells assessed as reduction in Rho-Ub-PA-labelled UCHL1 band intensity at 5 uM incubated for 1 hr followed by incubation with Rho-Ub-PA for 30 mins by fluorescence scanning based analysis; assay type: cell-based; conditions: time 90.0 min
Ubiquitin carboxyl-terminal hydrolase isozyme L1 (Homo sapiens), sequence (P09936 whole entry, looked up): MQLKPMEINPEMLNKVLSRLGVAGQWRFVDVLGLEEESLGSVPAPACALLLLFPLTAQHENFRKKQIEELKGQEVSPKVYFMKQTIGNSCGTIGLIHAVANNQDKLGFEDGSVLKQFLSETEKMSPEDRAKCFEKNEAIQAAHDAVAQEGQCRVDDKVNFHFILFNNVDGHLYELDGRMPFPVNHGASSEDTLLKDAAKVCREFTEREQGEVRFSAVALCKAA

[2] = molecular target: T1, Parkinson disease protein 7 (Homo sapiens) (UniProt Q99497); test: Inhibition of N-terminal GST-tagged human recombinant PARK7 expressed in Escherichia coli BL21(DE3)Rosetta2 cells using SRK59 as fluorescent probe at 1 to 2 uM preincubated for 1 hr followed by SRK59 addition for 30 mins by Gel-based competition assay; conditions: dose 1-2 µM, time 90.0 min
T1 sequence (whole entry): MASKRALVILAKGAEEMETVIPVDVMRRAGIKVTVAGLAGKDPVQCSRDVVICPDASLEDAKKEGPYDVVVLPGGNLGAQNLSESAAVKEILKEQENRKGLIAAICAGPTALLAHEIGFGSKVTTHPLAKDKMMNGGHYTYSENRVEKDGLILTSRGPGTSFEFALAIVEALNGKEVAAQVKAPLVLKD
How it was run: (§1)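 Recombinant PARK7 and UCHL1 (1 μM each, mixed) or PARK7 alone, in 50 mM Tris-HCl, 150 mM NaCl, 2 mM TCEP, pH 7.5. Treated with compound at 2 μM or a serial dilution for 1 h at 37 °C. Then 8RK59 probe (2 μM final) added for 30 min at 37 °C. Run on SDS-PAGE; remaining labelling read by fluorescence scan.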

[3] = molecular target: T1, Parkinson disease protein 7 (Homo sapiens); test: Inhibition of PARK7 in human HEK293T cells assessed as reduction in JQ-92 labelled PARK7 band intensity incubated for 1 hr followed by incubation with JQ-92 for 30 mins by fluorescence scanning based analysis; assay type: cell-based; conditions: dose 0.1-20 µM, time 90.0 min, DDE = dose-dependent effect
[4] = molecular target: T1, Parkinson disease protein 7 (Homo sapiens); test: Inhibition of N-terminal GST-tagged human recombinant PARK7 expressed in Escherichia coli BL21(DE3)Rosetta2 cells using SRK59 as fluorescent probe at 2 uM preincubated for 1 hr followed by SRK59 addition for 30 mins by Gel-based competition assay; conditions: time 90.0 min; how it was run: as §1
[5] = molecular target: T1, Parkinson disease protein 7 (Homo sapiens); test: Inhibition of N-terminal GST-tagged human recombinant PARK7 expressed in Escherichia coli BL21(DE3)Rosetta2 cells using SRK59 as fluorescent probe at 0.5 uM preincubated for 1 hr followed by SRK59 addition for 30 mins by Gel-based competition assay; conditions: time 90.0 min; how it was run: as §1
[6] = molecular target: Ubiquitin carboxyl-terminal hydrolase isozyme L1 (Homo sapiens) (UniProt P09936); test: Inhibition of UCHL1 (unknown origin) using SRK59 as fluorescent probe at 20 uM preincubated for 1 hr followed by SRK59 addition for 30 mins by Gel-based competition assay; conditions: time 90.0 min; how it was run: as §1
[7] = molecular target: T1, Parkinson disease protein 7 (Homo sapiens); test: Inhibition of N-terminal GST-tagged human recombinant PARK7 expressed in Escherichia coli BL21(DE3)Rosetta2 cells using DiFMUAc as substrate at 12.5 to 100 uM preincubated with enzyme for 1 hr followed by substrate addition and measured for 1 hr by DiFMUAc assay based fluorescence analysis; conditions: dose 12.5-100 µM, time 2.0 hrs
How it was run: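 PARK7 GST fusion was expressed in E. coli BL21(DE3) Rosetta2, purified on glutathione beads, cut with 3C protease and polished by SEC. Enzyme at 0.1 μM final in PBS was preincubated with compound at 100, 37.5 or 12.5 μM final. DiFMUAc was then added at 300 μM final, and fluorescence (ex/em 350/450 nm) was monitored for 1 h. Run in triplicate.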

[8] = molecular target: T1, Parkinson disease protein 7 (Homo sapiens); test: Inhibition of PARK7 in human HEK293T cells assessed as reduction in JQ-92 labelled PARK7 band intensity at 1 uM incubated for 1 hr followed by incubation with JQ-92 for 30 mins by fluorescence scanning based analysis; assay type: cell-based; conditions: time 90.0 min
[9] = molecular target: T1, Parkinson disease protein 7 (Homo sapiens); test: Inhibition of PARK7 in human HEK293T cells assessed as reduction in JQ-92 labelled PARK7 band intensity at 0.1 to 50 uM incubated for 1 hr followed by incubation with JQ-92 for 30 mins by fluorescence scanning based analysis; assay type: cell-based; conditions: dose 0.1-50 µM, time 90.0 min
[10] = molecular target: Ubiquitin carboxyl-terminal hydrolase isozyme L1 (Homo sapiens) (UniProt P09936); test: Inhibition of UCHL1 (unknown origin) using SRK59 as fluorescent probe at 2 uM preincubated for 1 hr followed by SRK59 addition for 30 mins by Gel-based competition assay; conditions: time 90.0 min; how it was run: as §1
[11] = molecular target: T1, Parkinson disease protein 7 (Homo sapiens); test: Binding affinity to PARK7 in human HEK293T cells at 1 uM incubated for 1 hr by fluorescence scanning based analysis; assay type: cell-based
[12] = molecular target: T1, Parkinson disease protein 7 (Homo sapiens); test: Binding affinity to PARK7 in human HEK293T cells at 0.5 uM incubated for 1 hr by fluorescence scanning based analysis; assay type: cell-based
[13] = molecular target: T1, Parkinson disease protein 7 (Homo sapiens); test: Binding affinity to N-terminal GST-tagged human recombinant PARK7 expressed in Escherichia coli BL21(DE3)Rosetta2 cells at 1 uM measured after 1 hr by coomassie staining based analysis
How it was run: (§2)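 Purified recombinant PARK7 (GST-tagged in E. coli BL21(DE3) Rosetta2, tag removed by 3C protease, then gel filtration), 1 μM final. Incubated with probe at 0, 0.1, 0.5, 1, 2, 5 or 10 μM for 1 h at 37 °C in 50 mM Tris-HCl, 150 mM NaCl, 2 mM TCEP, pH 7.5. Stopped with LDS sample buffer, run on SDS-PAGE, read by fluorescence scan, then Coomassie stain.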

[14] = molecular target: T1, Parkinson disease protein 7 (Homo sapiens); test: Binding affinity to N-terminal GST-tagged human recombinant PARK7 expressed in Escherichia coli BL21(DE3)Rosetta2 cells at 2 uM measured after 1 hr by fluorescence scanning analysis; how it was run: as §2
[15] = molecular target: T1, Parkinson disease protein 7 (Homo sapiens); test: Binding affinity to N-terminal GST-tagged human recombinant PARK7 expressed in Escherichia coli BL21(DE3)Rosetta2 cells at 2 uM measured after 1 hr by coomassie staining based analysis; how it was run: as §2
[16] = molecular target: T1, Parkinson disease protein 7 (Homo sapiens); test: Binding affinity to PARK7 in human HEK293T cells at 0.5 to 1 uM incubated for 1 hr by western blot analysis; assay type: cell-based; conditions: dose 0.5-1 µM
[17] = molecular target: T1, Parkinson disease protein 7 (Homo sapiens); test: Binding affinity to PARK7 in UCHL1 knockdown human HEK293T cells at 1 uM incubated for 1 hr by fluorescence scanning based analysis; assay type: cell-based
How it was run: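 HEK293T cells were siRNA-transfected with Dharmafect 1 and cultured 3 days, then lysed in Triton X-100/TCEP Tris buffer (pH 7.5) with protease inhibitors. Lysate labelled with probe at 1 μM final for 1 h at 37 °C. Read by SDS-PAGE Cy5 fluorescence scan (635/655 nm), then immunoblot for UCHL1/PARK7 with actin as loading control.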

[18] = molecular target: T1, Parkinson disease protein 7 (Homo sapiens); test: Binding affinity to N-terminal GST-tagged human recombinant PARK7 expressed in Escherichia coli BL21(DE3)Rosetta2 cells at 1 uM measured after 1 hr by fluorescence scanning analysis; how it was run: as §2
[19] = molecular target: T1, Parkinson disease protein 7 (Homo sapiens); test: Binding affinity to N-terminal GST-tagged human recombinant PARK7 expressed in Escherichia coli BL21(DE3)Rosetta2 cells at 5 uM measured after 1 hr by fluorescence scanning analysis; how it was run: as §2
[20] = molecular target: T1, Parkinson disease protein 7 (Homo sapiens); test: Binding affinity to N-terminal GST-tagged human recombinant PARK7 expressed in Escherichia coli BL21(DE3)Rosetta2 cells at 5 uM measured after 1 hr by coomassie staining based analysis; how it was run: as §2

Compound: O=c1ccc(NS(=O)(=O)c2cccc(S(=O)(=O)F)c2)c[nH]1
- inhibition [7]: Active
- inhibition [8]: 100%
- inhibition [9]: Active

Compound: O=C(O)c1csc(C(=O)CCl)c1
- inhibition [7]: Active
- inhibition [9]: Active

Compound: N#CN1CC[C@H](C(=O)Nc2nc3c(s2)CN(C(=O)CN=[N+]=[N-])CC3)C1
- inhibition [1]: Active
- inhibition [10]: Active

Compound: CC[N+]1=C(/C=C/C=C/C=C2/N(CCCCCC(=O)NCCCc3cn(CC(=O)N4CCc5nc(NC(=O)[C@@H]6CCN(C#N)C6)sc5C4)nn3)c3ccc(S(=O)(=O)O)cc3C2(C)C)C(C)(C)c2cc(S(=O)(=O)[O-])ccc21
- Activity [11]: Active
- Activity [12]: Active
- Activity [13]: Active
- Activity [14]: Active
- Activity [15]: Active
- Activity [16]: Active
- Activity [17]: Active
- Activity [18]: Active

Compound: N#CN1CC[C@H](C(=O)Nc2nc3c(s2)CN(C(=O)CCCCBr)CC3)C1
- inhibition [10]: 100%
- inhibition [4]: Active

Compound: CCC(C)c1ccc(NC(=O)CCl)cc1 (stereo not drawn)
- inhibition [7]: Active
- inhibition [9]: Active

The next lines start with the values.

- inhibition [1]: Active
Compound: N#CN1CC[C@H](C(=O)Nc2ncc(N3CCOCC3)s2)C1

- inhibition [2]: 100%
- inhibition [3]: Dde
- inhibition [4]: 100%
- inhibition [5]: Active
- inhibition [6]: Active
Compound: N#CN1CC[C@@H](C(=O)Nc2nc3c(s2)CN(C(=O)CN=[N+]=[N-])CC3)C1

- inhibition [10]: 100%
- inhibition [4]: Active
Compound: N#CN1CC[C@H](C(=O)Nc2nc3c(s2)CN(C(=O)Cc2ccncc2)CC3)C1

- inhibition [10]: 100%
- inhibition [4]: Active
Compound: CN1C(=O)CC(C(=O)N2CCc3nc(NC(=O)[C@H]4CCN(C#N)C4)sc3C2)[C@@H]1c1cccnc1 (stereo partly drawn)

- Activity [13]: Active
- Activity [18]: Active
Compound: N#CN1CC[C@@H](C(=O)Nc2nc3c(s2)CN(C(=O)Cn2cc(CCCNC(=O)c4ccc(-c5c6ccc(=N)cc-6oc6cc(N)ccc56)c(C(=O)O)c4)nn2)CC3)C1

- Activity [19]: Active
- Activity [20]: Active
Compound: CC1=CC(C)=[N+]2C1=C(CCCCc1cn(CC(=O)N3CCc4nc(NC(=O)[C@@H]5CCN(C#N)C5)sc4C3)nn1)c1c(C)cc(C)n1[B-]2(F)F

Reference: ChEMBL document CHEMBL5104184, “Chemical Toolkit for PARK7: Potent, Selective, and High-Throughput” (J Med Chem, 2022)
